Experimental data as given in publication PMC2532710 (Nucleic Acids Research, 2008).
“And” between values parts separate entries of the source, which are not always exact repeats. Identical values can stand only once.

Assays:
HJ substrate [1] = assay: 2-AP fluorescence quenching, HJ substrate; format: binding
Method in brief: (§1)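 Substrates were annealed from oligos (boiled 5 min, slow-cooled), gel-purified on native 12% PAGE and quantified spectrophotometrically. After ≥10 min equilibration, emission was read at 330–430 nm (excitation 315 nm). Adenine-substituted spectra were subtracted, and fold decrease at 370 nm was taken versus no peptide.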

Lagging strand fork = assay: 2-AP titration Kd, lagging strand fork; format: binding; conditions: Kd ratio, n = 1
Method in brief: (§2)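 Each substrate carried 2-AP at strand 4, position 2 and was used at 0.1 μM in 20 mM Tris-HCl pH 7.8, 25 mM NaCl, 1 mM EDTA, 1.6% DMSO at 24°C. Peptide dimer added in 2-fold steps from 0.003125 μM, 3 min each. Excitation 315 nm, emission 330–430 nm. Adenine background subtracted, 365–375 nm averaged. Fc fitted by least squares to pooled 2–3 dilution series. Value given as Kd relative to HJ Kd.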

Oligo = assay: 2-AP titration Kd, oligo; format: binding; conditions: Kd ratio, n = 1
Method in brief: as §2

protein-free HJ DNA [2] = assay: peptide/RecG band shift assay on HJ; format: binding; conditions: read-out: dissociation constant (Kd) by band shift assay; peptide dimer, HJ
HJ substrate [3] = assay: dissociation from HJ; format: binding
[4] = tested on: fork substrate with only the leading strand; assay: 2-AP fluorescence quenching, leading strand fork; format: binding
Method in brief: as §1

[5] = tested on: central thymine bases of HJ; conditions: bound to HJ; cited from earlier work
[6] = tested on: 1AP1 oligonucleotide alone (ssDNA); assay: 2-AP fluorescence quenching, single oligonucleotide; format: binding
[7] = tested on: fork substrate with only the lagging strand; assay: 2-AP fluorescence quenching, lagging strand fork; format: binding
Method in brief: as §1

human RAD54 protein = conditions: cited from earlier work
RecG helicase = conditions: cited from earlier work
[8] = tested on: replication fork substrates; conditions: ref K. Kepple, Ph.D. Thesis, 2006; cited from earlier work
Complete fork = assay: 2-AP titration Kd, complete fork; format: binding; conditions: Kd ratio, n = 1
Method in brief: as §2

Holliday junction = assay: 2-AP titration Kd, Holliday junction; format: binding; conditions: Kd ratio, n = 1
Method in brief: as §2

RuvABC complex = conditions: cited from earlier work
flayed duplex molecule = assay: 2-AP fluorescence quenching, flayed duplex; format: binding
Method in brief: as §1

protein-free HJ DNA [9] = conditions: cited from earlier work
Flayed fork = assay: 2-AP titration Kd, flayed fork; format: binding; conditions: Kd ratio, n = 1
Method in brief: as §2

RecG/HJ complex = assay: displacement of RecG from HJ DNA; format: binding, Escherichia coli; conditions: 0.1 μM (WRWYCR)2
[10] = tested on: RecG binding to HJ substrate; conditions: cited from earlier work
linear dsDNA = conditions: cited from earlier work

Fold reduced versus HJ (Lagging strand fork): 5.5 | Fold reduced versus HJ (Oligo): 51.1 | Kd (protein-free HJ DNA [2]): 12.5 nM | Fold reduced versus HJ (Complete fork): 4.4 | Fold reduced versus HJ (Holliday junction): 1 | Fold reduced versus HJ (Flayed fork): 43.9 | disappearance of band with two RecG monomers per HJ (RecG/HJ complex): takes far longer to disappear
Substance: (WRWYCR)2 (disulfide)
quenching of four central 2-AP bases (HJ substrate [1]; 4-fold excess of peptide dimer over substrate): at least 1.6 fold | fold decrease in 2-AP fluorescence at 370 nm (HJ substrate [1]; HJ-1AP1 (central base), 0.2 μM dimer, 1:1): 1.2 fold | fold decrease in 2-AP fluorescence at 370 nm (HJ substrate [1]; HJ-1AP1 (central base), 0.8 μM dimer, 4:1): 1.6 fold | fold decrease in 2-AP fluorescence at 370 nm (HJ substrate [1]; HJ-1AP1 (central base), 1.6 μM dimer, 8:1): 1.8 fold | fold decrease in 2-AP fluorescence at 370 nm (HJ substrate [1]; HJ-3AP1 (central base), 0.2 μM dimer, 1:1): 1.3 fold | fold decrease in 2-AP fluorescence at 370 nm (HJ substrate [1]; HJ-3AP1 (central base), 0.8 μM dimer, 4:1): 2.0 fold | fold decrease in 2-AP fluorescence at 370 nm (HJ substrate [1]; HJ-3AP1 (central base), 1.6 μM dimer, 8:1): 2.2 fold | fold decrease in 2-AP fluorescence at 370 nm (HJ substrate [1]; HJ-3AP2, 0.2 μM dimer, 1:1): 1.0 fold | fold decrease in 2-AP fluorescence at 370 nm (HJ substrate [1]; HJ-4AP1 (central base), 0.2 μM dimer, 1:1): 1.2 fold | fold decrease in 2-AP fluorescence at 370 nm (HJ substrate [1]; HJ-4AP1 (central base), 0.8 μM dimer, 4:1): 1.9 fold | fold decrease in 2-AP fluorescence at 370 nm (HJ substrate [1]; HJ-4AP1 (central base), 1.6 μM dimer, 8:1): 1.8 fold | fold decrease in 2-AP fluorescence at 370 nm (HJ substrate [1]; HJ-4AP2 (central base), 0.05 μM dimer, 0.25:1): 1.0 fold | fold decrease in 2-AP fluorescence at 370 nm (HJ substrate [1]; HJ-4AP2 (central base), 0.2 μM dimer, 1:1): 1.2 fold | fold decrease in 2-AP fluorescence at 370 nm (HJ substrate [1]; HJ-4AP2 (central base), 0.8 μM dimer, 4:1): 2 fold and 2.0 fold | fold decrease in 2-AP fluorescence at 370 nm (HJ substrate [1]; HJ-4AP2 (central base), 1.6 μM dimer, 8:1): 2.2 fold | fold decrease in 2-AP fluorescence at 370 nm (HJ substrate [1]; HJ-4AP3, 0.05 μM dimer, 0.25:1): 1.0 fold | fold decrease in 2-AP fluorescence at 370 nm (HJ substrate [1]; HJ-4AP3, 0.2 μM dimer, 1:1): 1.2 fold | fold decrease in 2-AP fluorescence at 370 nm (HJ substrate [1]; HJ-4AP4, 0.05 μM dimer, 0.25:1): 1.0 fold | fold decrease in 2-AP fluorescence at 370 nm (HJ substrate [1]; HJ-4AP4, 0.2 μM dimer, 1:1): 1.0 fold | fold decrease in 2-AP fluorescence at 370 nm (HJ substrate [1]; HJ-4AP4, 0.8 μM dimer, 4:1): 1.2 fold | fold decrease in 2-AP fluorescence at 370 nm (HJ substrate [1]; HJ-4AP4, 1.6 μM dimer, 8:1): 1.2 fold | quenching of 2-AP in the center of HJ and replication forks (HJ substrate [1]; center of both HJ and replication forks): quench the fluorescence of 2-AP bases | quenching of central bases, preliminary set (HJ substrate [1]; the eighth central base, Boldt and Segall, unpublished data, preliminary): 1.6 X | time for half of bound peptide to dissociate (HJ substrate [3]; 0.015 μM (WRWYCR)2, 1 nM labeled HJ, 0.2 μM unlabeled HJ (200X), 4°C): More than an hour | dissociation slower than RecG (HJ substrate [3]; peptide vs RecG, from HJ): about 2 X | fold decrease in 2-AP fluorescence at 370 nm ([4]; Lead-1AP1 (central base), 0.05 μM dimer, 0.25:1): 1.0 fold | fold decrease in 2-AP fluorescence at 370 nm ([4]; Lead-1AP1 (central base), 1.6 μM dimer, 8:1): 1.3 fold | fold decrease in 2-AP fluorescence at 370 nm ([4]; Lead-4AP1 (central base), 0.05 μM dimer, 0.25:1): 1.0 fold | fold decrease in 2-AP fluorescence at 370 nm ([4]; Lead-4AP1 (central base), 0.8 μM dimer, 4:1): 1.3 fold | fold decrease in 2-AP fluorescence at 370 nm ([4]; Lead-4AP1 (central base), 1.6 μM dimer, 8:1): 1.7 fold | 2-AP quenching ([4]; Lead-4AP1, Lead-4AP2 and Lead-4AP3): all quenched by the peptide | fold decrease in 2-AP fluorescence at 370 nm ([4]; Lead-4AP2 (central base), 0.05 μM dimer, 0.25:1): 1.0 fold | fold decrease in 2-AP fluorescence at 370 nm ([4]; Lead-4AP2 (central base), 0.8 μM dimer, 4:1): 1.2 fold | fold decrease in 2-AP fluorescence at 370 nm ([4]; Lead-4AP3, 0.05 μM dimer, 0.25:1): 1.0 fold | fold decrease in 2-AP fluorescence at 370 nm ([4]; Lead-4AP3, 0.8 μM dimer, 4:1): 1.2 fold | fold decrease in 2-AP fluorescence at 370 nm ([4]; Lead-4AP4, 0.2 μM dimer, 1:1): 1.0 fold | fold decrease in 2-AP fluorescence at 370 nm ([4]; Lead-4AP4, 1.6 μM dimer, 8:1): 1.2 fold | 2-AP quenching ([4]; Lead-4AP4 and Lead-1AP1): less sensitive | increase in KMnO4 sensitivity of central thymine bases [5]: ~2 fold | 2-AP quenching ([6]; 8-fold molar excess of peptide, data not shown): no significant quenching | 2-AP quenching ([6]; 16-fold peptide excess): Quenching begins | 2-AP quenching ([6]; 32-fold excess): increases | fold decrease in 2-AP fluorescence at 370 nm ([7]; Lag-1AP1 (central base), 0.05 μM dimer, 0.25:1): 1.0 fold | fold decrease in 2-AP fluorescence at 370 nm ([7]; Lag-1AP1 (central base), 0.2 μM dimer, 1:1): 1.0 fold | fold decrease in 2-AP fluorescence at 370 nm ([7]; Lag-1AP1 (central base), 0.8 μM dimer, 4:1): 1.3 fold | fold decrease in 2-AP fluorescence at 370 nm ([7]; Lag-1AP1 (central base), 1.6 μM dimer, 8:1): 2.0 fold | 2-AP quenching ([7]; Lag-1AP1, 4- and 8-fold molar excess): quenched | 2-AP quenching ([7]; Lag-3AP2): only very weak quenching | fold decrease in 2-AP fluorescence at 370 nm ([7]; Lag-3AP2, 0.05 μM dimer, 0.25:1): 1.0 fold | fold decrease in 2-AP fluorescence at 370 nm ([7]; Lag-3AP2, 0.2 μM dimer, 1:1): 1.0 fold | fold decrease in 2-AP fluorescence at 370 nm ([7]; Lag-4AP1 (central base), 0.05 μM dimer, 0.25:1): 1.0 fold | fold decrease in 2-AP fluorescence at 370 nm ([7]; Lag-4AP1 (central base), 0.8 μM dimer, 4:1): 1.3 fold | fold decrease in 2-AP fluorescence at 370 nm ([7]; Lag-4AP1 (central base), 1.6 μM dimer, 8:1): 1.9 fold | 2-AP quenching ([7]; Lag-4AP1 and Lag-4AP2): quenched strongly | fold decrease in 2-AP fluorescence at 370 nm ([7]; Lag-4AP2 (central base), 0.05 μM dimer, 0.25:1): 1.0 fold | fold decrease in 2-AP fluorescence at 370 nm ([7]; Lag-4AP2 (central base), 0.8 μM dimer, 4:1): 1.3 fold | fold decrease in 2-AP fluorescence at 370 nm ([7]; Lag-4AP2 (central base), 1.6 μM dimer, 8:1): 1.6 fold | fold decrease in 2-AP fluorescence at 370 nm ([7]; Lag-4AP3, 0.05 μM dimer, 0.25:1): 1.0 fold | fold decrease in 2-AP fluorescence at 370 nm ([7]; Lag-4AP3, 0.2 μM dimer, 1:1): 1.0 fold | fold decrease in 2-AP fluorescence at 370 nm ([7]; Lag-4AP3, 0.8 μM dimer, 4:1): 1.2 fold | fold decrease in 2-AP fluorescence at 370 nm ([7]; Lag-4AP3, 1.6 μM dimer, 8:1): 1.3 fold | 2-AP quenching ([7]; Lag-4AP3 and Lag-4AP4): quenched relatively weakly | fold decrease in 2-AP fluorescence at 370 nm ([7]; Lag-4AP4, 0.05 μM dimer, 0.25:1): 1.0 fold | fold decrease in 2-AP fluorescence at 370 nm ([7]; Lag-4AP4, 0.2 μM dimer, 1:1): 1.0 fold | fold decrease in 2-AP fluorescence at 370 nm ([7]; Lag-4AP4, 1.6 μM dimer, 8:1): 1.0 fold | inhibition of D-loop unwinding activity (human RAD54 protein): inhibit the D-loop unwinding activity | inhibition of unwinding of branched DNA substrates by RecG (RecG helicase): inhibit unwinding of branched DNA substrates | inhibition of RecG by fork type (RecG helicase; fork with only lagging vs only leading strand): inhibits RecG most on a fork substrate with only the lagging strand and least on a fork substrate with only the leading strand | binding to replication forks by band shift [8]: unable to detect binding | inhibition of HJ resolution by RuvABC (RuvABC complex): inhibit | IC50 (RuvABC complex; read-out: IC50, RuvABC): ~50 nM | fold decrease in 2-AP fluorescence at 370 nm (flayed duplex molecule; Flayed-1AP1 (central base), 1.6 μM dimer, 8:1): 1.3 fold | fold decrease in 2-AP fluorescence at 370 nm (flayed duplex molecule; Flayed-4AP1 (central base), 0.8 μM dimer, 4:1): 1.2 fold | 2-AP quenching (flayed duplex molecule; Flayed-4AP1, 4AP2 and 4AP3, compared with leading strand fork): even less sensitive to quenching | fold decrease in 2-AP fluorescence at 370 nm (flayed duplex molecule; Flayed-4AP2 (central base), 0.05 μM dimer, 0.25:1): 1.0 fold | fold decrease in 2-AP fluorescence at 370 nm (flayed duplex molecule; Flayed-4AP2 (central base), 0.8 μM dimer, 4:1): 1.3 fold | fold decrease in 2-AP fluorescence at 370 nm (flayed duplex molecule; Flayed-4AP3, 0.05 μM dimer, 0.25:1): 1.0 fold | fold decrease in 2-AP fluorescence at 370 nm (flayed duplex molecule; Flayed-4AP3, 0.8 μM dimer, 4:1): 1.2 fold | fold decrease in 2-AP fluorescence at 370 nm (flayed duplex molecule; Flayed-4AP3, 1.6 μM dimer, 8:1): 1.3 fold | fold decrease in 2-AP fluorescence at 370 nm (flayed duplex molecule; Flayed-4AP4, 0.05 μM dimer, 0.25:1): 1.0 fold | fold decrease in 2-AP fluorescence at 370 nm (flayed duplex molecule; Flayed-4AP4, 0.2 μM dimer, 1:1): 1.0 fold | fold decrease in 2-AP fluorescence at 370 nm (flayed duplex molecule; Flayed-4AP4, 1.6 μM dimer, 8:1): 1.2 fold | 2-AP quenching (flayed duplex molecule; Flayed-4AP4 and Flayed-1AP1): only weakly quenched | binding to free HJ DNA (protein-free HJ DNA [9]): bind specifically to free HJ DNA | effect of Mg^2+ or spermidine on HJ binding (protein-free HJ DNA [9]): strongly inhibited | complexes formed when peptide and RecG are added together to HJ [10]: mostly peptide–HJ complexes | interaction with linear dsDNA (linear dsDNA): not with linear dsDNA | binding to dsDNA (linear dsDNA; high concentrations): binds to dsDNA nonspecifically at high concentrations
